An excerpt weighted towards active compounds, which were near 2.1% of everything screened.
MC4R barr agon – agonists of human melanocortin 4 receptor (MC4R) beta-arrestin; P32245; U2OS MC4R beta-arrestin complementation, luminescence; percent of melanotan II response, DMSO zero; activation, % at 8.9 µM; 360,000 tested, 0.98% active; AID 540308;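 active means activation above a per-plate cutoff, the mean activation of sample wells on that plate plus 3 SD, cut at about 8% in these data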
TLR9-MyD88 inh – inhibitors of human TLR9-MyD88 binding | AID 504734 | CHO BLA complementation TLR9-MyD88, CCF4 FRET ratio | inhibition, % at 4.98 µM | 340,000 tested, 0.21% active;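 active means inhibition above the mean over all tested compounds plus 3 SD, cut at about 21% in these data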;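 further: 0% = DMSO only wells and 100% = clavulanate BLA inhibitor control wells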
TLR4-MyD88 BLA – blocks binding of human TLR4 to MyD88; O00206+Q99836; HeLa CL3-4 TLR4/MyD88 BLA complementation, FRET ratio; inhibition, % at 8.4 µM; 200,000 tested, 0.18% active; in the data active means inhibition above about 25%;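 further: 0% = vehicle and 100% = reference inhibitor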
Target sequence (O00206 whole entry, looked up): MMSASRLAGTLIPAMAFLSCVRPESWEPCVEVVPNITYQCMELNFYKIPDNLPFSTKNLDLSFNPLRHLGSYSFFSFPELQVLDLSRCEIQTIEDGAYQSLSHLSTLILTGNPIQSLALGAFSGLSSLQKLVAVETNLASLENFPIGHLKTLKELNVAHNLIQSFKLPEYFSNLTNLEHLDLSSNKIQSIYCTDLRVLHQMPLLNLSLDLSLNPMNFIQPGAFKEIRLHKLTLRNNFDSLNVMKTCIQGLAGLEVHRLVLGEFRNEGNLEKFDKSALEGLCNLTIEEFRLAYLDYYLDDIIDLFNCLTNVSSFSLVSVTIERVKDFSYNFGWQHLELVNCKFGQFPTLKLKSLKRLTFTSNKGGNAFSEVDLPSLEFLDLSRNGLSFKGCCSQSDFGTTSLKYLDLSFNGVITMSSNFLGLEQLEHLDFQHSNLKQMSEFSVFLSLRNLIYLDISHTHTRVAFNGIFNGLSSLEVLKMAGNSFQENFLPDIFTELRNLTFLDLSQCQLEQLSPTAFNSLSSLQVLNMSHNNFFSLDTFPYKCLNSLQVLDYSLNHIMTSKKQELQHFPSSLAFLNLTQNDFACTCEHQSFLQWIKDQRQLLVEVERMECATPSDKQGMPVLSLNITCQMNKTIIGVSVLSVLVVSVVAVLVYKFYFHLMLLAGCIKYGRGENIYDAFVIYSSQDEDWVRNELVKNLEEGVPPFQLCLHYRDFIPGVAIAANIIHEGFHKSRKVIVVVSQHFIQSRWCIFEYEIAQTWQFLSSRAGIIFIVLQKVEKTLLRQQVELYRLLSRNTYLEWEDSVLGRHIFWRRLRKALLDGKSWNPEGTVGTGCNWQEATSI
Target sequence (Q99836 whole entry, looked up): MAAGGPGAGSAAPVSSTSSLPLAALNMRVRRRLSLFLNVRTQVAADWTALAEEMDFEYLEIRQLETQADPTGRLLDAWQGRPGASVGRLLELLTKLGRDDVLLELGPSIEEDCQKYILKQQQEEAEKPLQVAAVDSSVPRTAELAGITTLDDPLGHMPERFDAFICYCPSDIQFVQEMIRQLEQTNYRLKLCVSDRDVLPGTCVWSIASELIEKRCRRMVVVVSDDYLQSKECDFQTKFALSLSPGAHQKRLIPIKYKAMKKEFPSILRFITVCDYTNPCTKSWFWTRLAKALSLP
MC4R antagonist – blocks human MC4R cAMP signaling; P32245; MC4R-expressing cells, MTII-stimulated cAMP, LANCE TR-FRET; inhibition, % at 6.5 µM; 360,000 tested, 0.48% active;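 active means inhibition above its plate's cutoff, the mean of tested wells on that plate plus 3 SD, cut at about 29% in these data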;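 further: 0% = Melanotan II alone and 100% = Melanotan II plus saturating MCL0020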
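material = U2OS cells stably expressing human melanocortin 4 receptor (MC4R) | also added = Melanotan II challenge | dosing = single nominal compound dose of 6.5 µM | detection = TR-FRET with Eu-cAMP and labeled anti-cAMP, 671 nm | replication = singlicate | timing = compound 30 min, challenge 1 h, detection 1 h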
MIN6 prolif-1 – inducers of beta-cell replication in MIN6 cells; MIN6 cells proliferation, ATPlite luminescence, 48 h; cells starved in 0.2% serum; 100% = growth in 10% serum; proliferation, % at 10 µM; 330,000 tested, 0.29% active;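 active means compounds whose signal lies at least 3.5 SD above the mean of all wells on their plate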;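 further: 0% = DMSO-treated cells in low-serum medium and 100% = 10% serum control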
NOD2-RIPK2 inh – NOD2-RIPK2 protein interaction inhibition | AID 624267 | 360,000 tested, 0.38% active | CHO BLA complementation NOD2-RIPK2, CCF4 ratio | inhibition, % at 4.98 µM; in the data active means inhibition above about 21%;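 further: 0% = vehicle only and 100% = reference blocker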
MIN6 prolif-2 – confirmation of inducers of beta-cell replication in MIN6 cells; shares compounds with MIN6 prolif-1; MIN6 beta-cell proliferation, ATPlite luminescence, 48 h; cells kept in 0.2% serum; scaled between 0.2% and 10% serum; proliferation increase, % at 50 µM; 920 tested, under 10 active; AID 463095;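 active means proliferation increase above 40% at any of the four tested concentrations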
* marks the source's active call; other numbers are inactive results; . = not tested or not shown.

SMILES | MC4R barr agon | TLR9-MyD88 inh | TLR4-MyD88 BLA | MC4R antagonist | MIN6 prolif-1 | NOD2-RIPK2 inh | MIN6 prolif-2
COc1ccc(NC(=O)C2CCCN(S(=O)(=O)c3ccc4c(c3)CCCN4C(C)=O)C2)cc1Cl (centres undefined) | 1.5 | -6.0 | . | 15.9 | 2.0 | 0.5 | .
O=c1ccc2ccc(O)cc2o1 | -1.0 | -0.8 | . | 11.3 | . | -6.5 | .
CNc1cnc(-c2ccccc2OC)cn1 | -1.1 | . | . | 2.2 | . | -1.6 | .
Cc1ccc(S(=O)(=O)CC(=O)N2CCN(c3cccc(C(F)(F)F)c3)CC2)cc1 | -2.0 | 4.8 | . | 13.2 | -3.9 | -5.5 | .
CN(C(=O)COC(=O)c1ccc(C(C)(C)C)cc1)C1CCS(=O)(=O)C1 (centres undefined) | -1.1 | 4.4 | . | 1.4 | 5.8 | -2.8 | .
COC(=O)c1ccc(OC(=O)c2ccccn2)cc1 | -0.4 | -9.4 | -14.0 | 1.3 | 6.5* | 8.0 | 0.3
Cc1nnsc1C(=O)NC(=O)Nc1ccc(F)c(Cl)c1 | 0.7 | -7.3 | . | 7.1 | 5.9* | -4.8 | -5.8
CCOC(=O)c1c(NC(=S)Nc2ccccc2)sc2c1CCN(CCc1ccccc1)C2 | . | . | -3.5 | . | . | . | .
Cc1cccc(-c2c3c(=O)n(C)c(=O)n(C)c3c3cccnn23)c1 | -1.9 | 3.5 | -3.9 | -18.7 | 9.0* | -12.1 | -2.4
Cc1ccc(C)n1-c1ccc(C(=O)NN)s1 | -3.3 | 2.2 | 7.0 | -11.7 | 2.7 | 0.3 | .
CCOc1ncccc1C(=O)OC(C)C(=O)Nc1ccc(N2CCOCC2)cc1 (centres undefined) | 0.2 | 2.4 | . | 12.2 | 10.1* | -13.1 | 3.6
CN(C)c1ccc(/C=C/c2cc[n+]([O-])cc2)cc1 | . | . | 7.2 | . | -0.5 | . | .
CCc1cc(C(=O)NNC(=O)CCN2CCN(c3ccccc3)CC2)sc1C | -1.1 | 2.9 | . | -1.3 | 12.9* | -11.7 | -3.4
CN(C)S(=O)(=O)n1cnc([C@@H]2[C@H]3C(=O)OC[C@@H]3C[C@@]23N=CN(Cc2ccccc2)C3=O)c1 | 0.6 | 2.1 | . | 5.2 | 6.0 | -4.7 | .
CCN1CCCC1CNC(=O)c1csc2c1CCCC2 (centres undefined) | -0.2 | -7.7 | -3.2 | -2.7 | 6.4* | 11.5 | -3.6
Cc1ccccc1CNC(=O)Cc1ccccc1[N+](=O)[O-] | 1.9 | 3.3 | -9.9 | 0.8 | 0.0 | -5.1 | .
CCCOc1c(Cl)cc(C(=O)NC)cc1OC | 1.5 | 13.3 | -2.6 | 1.2 | 9.7* | 2.2 | 5.0
CC(C)n1cnc2c(N(C)c3cccc(Cl)c3)nc(N(CCO)CCO)nc21 | -1.5 | -15.2 | . | 0.9 | 17.5* | -4.5 | -0.5
FC(F)Sc1nnc(-c2cccs2)n1-c1ccccc1 | 0.5 | 3.4 | -6.5 | 10.1 | 9.6* | 3.8 | 5.1
O=C(NCc1ccc(-c2nc3ccccc3s2)cc1)c1ccco1 | -0.8 | -1.1 | -3.0 | 0.5 | -1.0 | -5.1 | .
COc1cccc(Cn2c(=O)c3[nH]cnc3n(-c3ccccc3C)c2=O)c1 | 1.5 | 6.0 | . | -5.4 | 13.7* | -1.2 | 2.1
CCOC(=O)c1ccccc1NC(=O)CN(c1ccccc1C)S(C)(=O)=O | 0.6 | 2.4 | 3.1 | 5.0 | 8.4* | -19.3 | -3.3
CC(=O)Oc1ccc2c(=O)c(-c3ccccc3)coc2c1 | -0.3 | 7.6 | -6.7 | -9.3 | -1.6 | 12.3 | .
O=C(CCCn1cncn1)N1CCCC(N2CCN(c3ccccc3F)CC2)C1 (centres undefined) | -1.0 | 8.1 | . | 16.8 | -2.7 | -1.0 | .
C=CCn1c(N2CCN(c3ccc(OC)cc3)CC2)nc2c1c(=O)n(C)c(=O)n2C | -0.8 | -6.8 | -0.2 | 18.1 | 8.3* | -11.2 | -2.6
SMILES | MC4R barr agon | TLR9-MyD88 inh | TLR4-MyD88 BLA | MC4R antagonist | MIN6 prolif-1 | NOD2-RIPK2 inh | MIN6 prolif-2
CC(C)C#Cc1cnc2c(c1)C(=O)N([C@H](C)CO)C[C@@H](C)[C@H](CN(C)C(=O)Nc1ccccc1F)O2 | 0.2 | -1.6 | . | 0.2 | . | -9.2 | .
CC1=C(C(=O)N2CCCCCC2)CC(CC(=O)NC2CCCCC2)C(=O)N1Cc1ccc(C(C)(C)C)cc1 (centres undefined) | . | . | . | . | . | 3.3 | .
C=CCOn1c(=O)c(-c2ccc(Br)cc2)[n+]([O-])c2ccccc21 | -0.4 | -0.4 | . | -0.5 | 8.9* | 2.2 | -2.0
CC(C)C[C@H](NC(=O)NCc1ccc(Cl)cc1)C(=O)O | 0.4 | 3.7 | 4.4 | 0.5 | 10.1* | -13.2 | -1.7
O=[N+]([O-])c1ccc(N2CCOCC2)cc1SCc1ccco1 | 2.2 | -4.8 | 2.7 | 3.2 | 0.0* | 6.0 | 1.7
COc1cccc(C(O)c2nc(-c3cnn(C)c3)cs2)c1 (centres undefined) | -1.7 | . | . | -3.2 | . | 0.3 | .
CCc1nc2ccccc2n1CC(O)COCC1CC=CCC1 (centres undefined) | -1.4 | 7.6 | 6.9 | -0.4 | 12.1* | -7.3 | -3.1
NS(=O)(=O)c1ccc(NC(=S)NCc2ccccc2Cl)cc1 | -2.1 | -3.5 | -4.5 | 11.4 | 5.3* | -5.8 | -5.5
CCOC(=O)/C(C#N)=C1/C=C(C)c2ccccc2N1 | 1.4 | 9.7 | 6.9 | -4.2 | 7.1* | -7.0 | -1.0
CCOC(=O)Cc1csc(NC(=O)c2cccnc2)n1 | -0.8 | 6.1 | 1.3 | 6.2 | 2.8 | 1.2 | .
Cc1ccc(-c2nn(-c3ccccc3)cc2CO)cc1 | 1.0 | -3.5 | . | 1.3 | 1.7 | 1.6 | .
Cn1c(CC(=O)NNC(=O)c2cccnc2)nc2ccccc21 | -0.5 | 1.0 | . | -4.2 | -2.9 | 0.1 | .
C[C@@H]1CN([C@H](C)CO)C(=O)CCCn2cc(nn2)CO[C@H]1CN(C)C(=O)Nc1ccccc1 | -0.2 | 2.0 | . | -2.6 | . | -11.2 | .
C[C@@H]1C[C@@H]2OC(=O)[C@]3(C)[C@H]2[C@@H](OC3(C)O)[C@]2(C)C(=O)CC[C@H]12 (some centres undefined) | . | . | . | . | 10.8* | . | 0.5
O=C1NC2(CCCCC2)C(=O)N1c1ccc(Cl)cc1 | -1.1 | 7.9 | . | 0.0 | 8.4* | 1.8 | 1.5
CC(C)c1cc(=O)[nH]c(N2CCN(Cc3ccc4c(c3)OCO4)CC2)n1 | 0.1 | 5.6 | . | 6.3 | 8.7* | -4.3 | -1.8
COc1cccc(C2NC(=O)NC(C)=C2C(=O)Nc2ccc(C)cc2)c1OC (centres undefined) | 0.6 | 0.1 | 7.7 | 13.0 | 5.4* | -2.6 | 1.2
O=C(CCCN1C(=O)/C(=C/c2ccccc2)SC1=S)Nc1ccccc1O | 6.4 | 1.3 | 8.0 | -2.9 | -4.6 | -4.2 | .

Bioassay records as filed in PubChem BioAssay.
